Most compounds without a hit are left out; they make up all but 4.6% or so of the library.
CHO parental Ca: counter-screen for OX1R antagonists: effect in parental CHO cells; 0.63% of 330,000 active; inhibition, % at 5.6 µM; parental CHO-K1, ATP-induced calcium, Fluo-8 fluorescence;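 active = inhibition above that plate's mean sample inhibition plus 3 SD, cut at about 26% in these data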;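 note: 0% = ATP-challenged DMSO wells and 100% = DMSO wells without ATP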
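Material – parental CHO cells · Reagent – ATP stimulus · Compound – single nominal dose of 5.6 µM per compound · Detection – Fluo-8 fluorescence · Read-out basis – percent inhibition of calcium signal · Controls – ATP-challenged DMSO wells low, unchallenged DMSO wells high · Repeats – no replicates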
GPR7 antagonist: human neuropeptides B/W receptor 1 antagonism; GPR7-expressing cells, fluorescence antagonist assay; 1.1% of 290,000 active; inhibition, % at 4.4 µM; AID 1861; P48145; in the data active = inhibition above about 16%, passing the limit was not always enough;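 note: cells stimulated with the agonist NPW; 0% = agonist with vehicle and 100% = vehicle without agonist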
Target sequence (P48145 whole entry, looked up): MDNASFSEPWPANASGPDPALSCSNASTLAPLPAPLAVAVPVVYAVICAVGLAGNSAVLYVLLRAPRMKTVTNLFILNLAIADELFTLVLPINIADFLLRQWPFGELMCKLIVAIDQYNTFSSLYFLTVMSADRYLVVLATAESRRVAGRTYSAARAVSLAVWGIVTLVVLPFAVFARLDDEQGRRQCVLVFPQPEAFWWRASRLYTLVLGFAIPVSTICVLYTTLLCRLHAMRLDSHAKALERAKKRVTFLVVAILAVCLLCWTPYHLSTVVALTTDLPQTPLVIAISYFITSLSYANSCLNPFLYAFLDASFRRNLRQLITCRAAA
TAAR1 antagonist: human TAAR1 antagonism; CHO RD-HGA16 TAAR1, Fluo-8 calcium fluorescence, antagonist; inhibition, % at 3 µM; 1.5% of 360,000 active; Q96RJ0;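 active = inhibition above a per-plate cutoff, the mean inhibition of test compounds on that plate plus 3 SD, cut at about 49% in these data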;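 note: 0% = DMSO plus EC80 beta-PEA response and 100% = DMSO alone without agonist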
Target sequence (Q96RJ0 whole entry, looked up): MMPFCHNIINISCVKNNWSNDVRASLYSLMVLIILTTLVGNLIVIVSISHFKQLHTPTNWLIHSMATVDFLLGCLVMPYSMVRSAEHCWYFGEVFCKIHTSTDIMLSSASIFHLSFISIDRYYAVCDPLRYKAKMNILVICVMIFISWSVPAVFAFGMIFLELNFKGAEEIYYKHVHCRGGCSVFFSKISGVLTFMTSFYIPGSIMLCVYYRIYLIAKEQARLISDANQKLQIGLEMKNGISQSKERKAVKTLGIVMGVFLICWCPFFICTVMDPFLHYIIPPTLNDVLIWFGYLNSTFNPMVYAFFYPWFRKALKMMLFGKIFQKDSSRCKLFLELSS
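Test system – hTAAR1-expressing CHO RD-HGA16 cells, Gα16-coupled · Reagent – β-PEA at EC80 concentration, post-compound challenge · Compound dosing – 3 µM, single point · Timing – 140 s kinetic read after compound, 140 s after agonist · Detection – Fluo-8 intracellular calcium dye fluorescence, real-time kinetic reads · Control set – DMSO and EC80 PEA controls · Repeats – n of 1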
OX1R antag-1: antagonists of human orexin 1 receptor | CHO/OX1R cells, Fluo-8 calcium fluorescence, orexin A | O43613 | 0.43% of 330,000 active | inhibition, % at 5 µM;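 active = inhibition above its plate's threshold, mean inhibition of all tested compounds on the plate plus 3 SD, cut at about 37% in these data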;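 note: 0% = orexin A challenge wells and 100% = SB-334867-A antagonist wells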
TAAR1 agonist: human TAAR1 agonism | Q96RJ0 | CHO RD-HGA16 TAAR1, Fluo-8 calcium fluorescence; vehicle wells 0%, saturating PEA agonist 100% | activation, % at 3 µM | 0.99% of 360,000 active | AID 624467;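 active = activation above the mean activation of all test compounds in the run plus 3 SD, cut at about 38% in these data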
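Signal – calcium-sensitive Fluo-8 signal, excitation 470-495, emission 515-575 nm · System – RD-HGA16 (CHO) cells co-expressing Gα16 and hTAAR1 · Incubation – 17-24 h seeding, 75 min 37 °C dye, 30 min RT · Compound dosing – 3 µM single concentration · Repeats – no replicates (n 1)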
OX1R antag-2: antagonists of human orexin 1 receptor (OX1R) | inhibition, % at 6.6 µM | OX1R-expressing cells, FRET antagonist read-out | 1.8% of 330,000 active | O43613; in the data active = inhibition mostly above about 38%, no sharp cut-off; inactive = mostly below about 40%;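 note: 0% = agonist challenge alone and 100% = reference antagonist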
An asterisk follows results filed as active; x = no result shown.

SMILES	CHO parental Ca	GPR7 antagonist	TAAR1 antagonist	OX1R antag-1	TAAR1 agonist	OX1R antag-2
CCCN(CC(=O)Nc1ccccc1OC)C(=O)Cc1ccc2c(c1)CCC2	-28	x	x	0	x	48*
O=C(CSc1nnc(-c2cccs2)n1Cc1ccco1)Nc1ccc2c(c1)OCO2	-27	4	3	-6	2	23
Cc1nc2ccccc2nc1SCC(=O)c1ccccc1	52*	-5	13	17	3	39
CCOc1ccc(Nc2ccc(C(=O)O)cc2[N+](=O)[O-])cc1	1	5	-31	-18	-1	35
O=C(Nc1cccc(S(=O)(=O)N2CCCCC2)c1)c1ccc(S(=O)(=O)C(F)F)cc1	4	-5	53*	-15	11	19
COc1ccc(N2CCN(C(c3ccccc3OC)c3nnnn3C3CCCC3)CC2)cc1 (centres undefined)	x	4	2	x	-1	x
O=C(NC(=S)N1CCCCC1)c1csc([N+](=O)[O-])c1	-1	-15	-11	-16	2	37*
c1ccc(Oc2nnc(-c3cccs3)c3ccccc23)cc1	20	-7	4	-16	0	13
NC(=O)c1cccc(Nc2nc(C(N)COCc3ccccc3)cs2)n1 (centres undefined)	x	x	-33	x	4	x
O=C(c1ccco1)N1CCN(Cc2nc3ccc([N+](=O)[O-])cc3c(=O)n2-c2ccccc2F)CC1	-10	1	69*	-7	18	9
O=c1c2ccccc2[nH]c(=S)n1C1CCCCC1	11	6	26	-19	40*	-3
Cn1nc(C(C)(C)C)cc1N1C(=O)CCC1(C)C(=O)NC1CCCC1 (centres undefined)	x	x	0	x	1	x
C#CCNC[C@@H]1CSCCS(=O)(=O)N1	x	x	0	x	3	x
Cn1c(=O)c2c(-c3ccccc3)n(-c3ccccc3O)cc2n(C)c1=O	-4	-10	6	-18	9	9
Clc1ccc(C2=CC(c3ccco3)n3ncnc3N2)cc1 (centres undefined)	-3	22	24	-8	107*	32
O=C(COc1ccccc1/C=C1\SC(=O)NC1=O)Nc1ccccc1	-12	2	7	-11	8	59*
Cc1nc2ccccc2n1CCOc1ccccc1	-4	1	17	0	7	25
COc1ccc(-c2cnnc(N/N=C/c3ccc(O)c(O)c3)n2)cc1	0	7	12	-8	1	75*
Cc1cc(C(=O)Cn2cncn2)c(C)n1CCc1ccc(F)cc1	-9	-13	3	-12	31	27
CC(=O)c1ccc(NC(=O)c2ccc(C)c(S(=O)(=O)N3CCOCC3)c2)cc1	-16	-12	33	-25	11	25
O=C(NCc1ccccc1)C(c1ccccc1)N(Cc1cccs1)C(=O)c1cnccn1 (centres undefined)	-6	0	62*	-11	18	9
O=C(NNc1c2ccccc2nc2ccccc12)C(O)c1ccccc1 (centres undefined)	-21	-15	2	-10	2	71*
O=C(COC(=O)c1ccccc1NC(=O)c1ccco1)Nc1ccc2c(c1)OCO2	-4	4	28	17	8	72*
COc1ccc(/C=C/c2cccc[n+]2C)c(O)c1	1	-1	-12	-1	-1	32
O=C(NC1CCCC1)C(c1cccs1)N(CC1CCCO1)C(=O)Cc1cccs1 (centres undefined)	-20	18*	12	-8	3	22
SMILES	CHO parental Ca	GPR7 antagonist	TAAR1 antagonist	OX1R antag-1	TAAR1 agonist	OX1R antag-2
CCN(CC)C(=O)CSc1nnc2nnc3cc(OC)ccc3n12	-12	-5	-20	-6	1	76*
CC(C)C(=O)Nc1ccc(C(=O)Nc2ccc(S(=O)(=O)N3CCOCC3)cc2)cc1	-12	-15	x	-3	x	4
CN(c1ccc(OCC(=O)OCC(=O)Nc2ccc([N+](=O)[O-])cc2)cc1)S(=O)(=O)c1cccs1	x	x	60*	x	41*	x
Cc1ccc2nc(SCC(=O)Nc3cc(C(C)(C)C)nn3-c3ccccc3)[nH]c2c1	-20	-22	-10	-21	1	10
CN(C(=O)CSc1nnc(-c2ccccc2F)o1)c1ccccc1	-4	x	-10	-17	1	11
NC(Cc1ccc(C(F)(F)F)cc1)c1csc(Nc2ccccn2)n1 (centres undefined)	x	x	8	x	46*	x
CC1CC(C)CN(C(=O)c2ccc3c(c2)N(Cc2ccccc2)CCS3)C1 (centres undefined)	47*	-5	x	-30	x	15
Cc1cc(N2CCN(C(=O)OC(C)(C)C)C[C@@H]2C)ccc1N1CCN(Cc2ccccc2)[C@@H](C)C1	x	x	14	x	-1	x
O=C(N/N=C/c1ccccn1)c1sc2ccccc2c1Cl	31	19*	8	30	6	64*
COc1ccc(NC(=O)Cn2c(=O)oc3cc(S(=O)(=O)N4CCCC4)ccc32)cc1	9	-10	-13	0	4	2
N#Cc1c(-c2ccc(Cl)cc2)ccn2nc(CCC(=O)O)nc12	8	-20	0	-4	9	56*
COC(=O)Cc1nnn2c1[C@H](C)[C@H](c1cccc(OC)c1OC)OCC2	x	x	-5	x	3	x
CN(CC(=O)N1CCCCC1)S(=O)(=O)c1cccc2nsnc12	-7	3	-12	-9	1	55*
O=[N+]([O-])c1sccc1CS(=O)(=O)c1ccccc1	-22	-1	8	-1	0	51*
O=C(CSc1n[nH]c(-c2ccccc2)n1)c1ccc(O)c(O)c1	4	21*	2	-20	11	15
O=C(/C=C/c1ccc(Br)cc1)c1ccc(NC2=NCCCS2)cc1	-18	52*	17	-25	7	17
CCN1C(=O)C(CC(=O)Nc2ccccc2Cl)N(NC(=O)c2cccc(F)c2)C1=S (centres undefined)	-6	0	-2	9	5	75*
CCOc1ccccc1N(C(=O)c1snc(C(N)=O)c1N)C(C(=O)NC1CCCC1)c1ccco1 (centres undefined)	-14	21*	1	-26	9	12
O=c1c2c([N+](=O)[O-])cc([N+](=O)[O-])cc2sn1Cc1ccccc1	54*	5	28	71*	32	35
CCn1c(SCC(=O)NCc2ccco2)nc2ccccc2c1=O	-9	-3	-3	-12	9	22
O=C(N/C=C/n1cnc2cc(C(F)(F)F)ccc21)c1ccccc1	51*	-4	1	-51	-1	26
CC1CN(S(=O)(=O)c2ccc(NC(=O)c3cc(-c4ccccc4O)n[nH]3)cc2)CC(C)O1 (centres undefined)	-4	-17	42	5	16	9

Compound activity as filed in PubChem BioAssay.
